Assay results from ChEMBL document CHEMBL1157552, “Antimalarial and antitubercular nostocarboline and eudistomin derivatives: synthesis, in vitro and in vivo biological evaluation” (Bioorg Med Chem, 2010).
Where a name gives a salt, the structure may show the parent alone.

Experiments:
Plasmodium berghei [1] = assay: Antiparasitic activity against Plasmodium berghei infected in mice (Mus musculus) assessed as reduction of parasitaemia at 50 mg/kg, intraperitoneally administered 4, 24, 48, 72 hrs post infection measured 24 hrs of last treatment on day 4 relative to control; format: functional; parameters: scale not given: the % may be the effect or the level left; conditions: route intraperitoneal
Procedure, shortened: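 Compounds formulated in DMSO/water and given i.p. at 50 mg/kg, 4 doses, to P. berghei-infected mice. Parasitaemia measured by FACS on day 4 post infection, 24 h after the last dose. Activity is the difference in mean % parasitaemia between control (n = 5 mice) and treated groups, as % of control. Mean survival time was also recorded.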

[2] = system: Mycolicibacterium smegmatis; assay: Antitubercular activity against Mycobacterium smegmatis mc2 155; format: functional; conditions: str. MC2 155
[3] = system: Mycobacterium tuberculosis; assay: Antitubercular activity against Mycobacterium tuberculosis H37Rv; format: functional
[4] = system: Corynebacterium glutamicum; assay: Antitubercular activity against Corynebacterium glutamicum ATCC 13032; format: functional
Procedure, shortened: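 Grown in 7H9 medium; susceptibility determined by resazurin reduction. MIC99 is the lowest drug concentration preventing growth of 99% of cells.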

Trypanosoma cruzi = assay: Antiparasitic activity against Trypanosoma cruzi Tulahuen C2C4; format: functional, organism-based
Procedure, shortened: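 Tested against Tulahuen C2C4 amastigotes grown in L6 rat skeletal myoblasts.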

[5] = system: Trypanosoma brucei rhodesiense; assay: Antiparasitic activity against Trypanosoma brucei rhodesiense STIB 900; format: functional, organism-based
Procedure, shortened: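 Tested against bloodstream forms of STIB 900.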

Leishmania donovani = assay: Antiparasitic activity against Leishmania donovani MHOM-ET-67/L82 axenic amastigotes; format: functional, organism-based
Plasmodium falciparum = assay: Antiparasitic activity against Plasmodium falciparum K1; format: functional, organism-based
Procedure, shortened: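 Tested against erythrocytic stages of the K1 strain.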

[6] = Selectivity ratio of IC50 for rat L6 cells to IC50 for Plasmodium falciparum K1; format: ADME, cell-based; conditions: L6 cells (cytotoxicity) versus Plasmodium falciparum K1, read-out: Ratio IC50
L6 = assay: Cytotoxicity against rat L6 cells; format: cell-based
Plasmodium berghei [7] = assay: Antiparasitic activity against Plasmodium berghei infected in mice (Mus musculus) assessed as survival days at 50 mg/kg, intraperitoneally administered 4, 24, 48, 72 hrs post infection; format: functional; conditions: route intraperitoneal
Procedure, shortened: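 Infected mice received the compounds formulated in DMSO/water, given i.p. as 4 × 50 mg/kg. Parasitaemia was measured by FACS on day 4 post infection, 24 h after the last treatment. Activity was taken as the reduction in mean % parasitaemia versus the untreated control group (n = 5 mice). Mean survival time in days was recorded.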

Row | SMILES | Activity (Plasmodium berghei [1]) | MIC99 [2] | MIC99 [3] | MIC99 [4] | IC50 (Trypanosoma cruzi) | IC50 [5] | IC50 (Leishmania donovani) | IC50 (Plasmodium falciparum) | selectivity ratio [6] | IC50 (L6) | Survival (Plasmodium berghei [7])
1 | Clc1ccc2[nH]c3c[n+](CCCCCC[n+]4ccc5c(c4)[nH]c4ccc(Cl)cc45)ccc3c2c1.[Br-].[Br-] | 0% | 20 µM | 8 µM | 8 µM | – | – | – | – | – | – | –
2 | CC[n+]1ccc2c(c1)[nH]c1ccc(Cl)cc12.[I-] | 15.36% | – | – | – | 100 µM | 36.8 µM | 251 µM | 0.452 µM | 250 | 113 µM | –
3 | C[n+]1ccc2c(c1)[nH]c1ccccc12 [NORMELINONINE F] | – | – | – | – | – | – | – | – | > 853 | – | –
4 | COC(=O)CCC[n+]1ccc2c(c1)[nH]c1ccc(Br)cc12 | – | – | – | – | 64.6 µM | 111 µM | > 203 µM | 2.33 µM | 70 | 162 µM | –
5 | CCCC[n+]1ccc2c(c1)[nH]c1ccc(Br)cc12 | – | – | – | – | 35.3 µM | 11.7 µM | 35.1 µM | 1.15 µM | 60 | 68.7 µM | –
6 | C[n+]1c2ccccc2cc2[n-]c3ccccc3c21 [CRYPTOLEPINE HYDROCHLORIDE] | – | – | – | – | – | – | – | – | 9 | – | –
7 | COC(=O)CCC[n+]1ccc2c(c1)[nH]c1ccc(Cl)cc12 | – | – | – | – | 115 µM | 106 µM | 117 µM | 3.14 µM | 66 | 207 µM | –
8 | C[n+]1ccc2c(c1)[nH]c1ccc(Br)cc12.[I-] | 0% | – | – | – | 132 µM | 47.2 µM | > 230 µM | 0.018 µM | 4780 | 86.1 µM | –
9 | Fc1ccc(C[n+]2ccc3c(c2)[nH]c2ccc(Cl)cc23)cc1 | – | – | – | – | 87.7 µM | 18.1 µM | 110 µM | 4.67 µM | 24 | 111 µM | –
10 | Brc1ccc2[nH]c3c[n+](Cc4ccc5ccccc5c4)ccc3c2c1 | – | – | – | – | 7.5 µM | 4.1 µM | 17.7 µM | 0.481 µM | 11 | 5.1 µM | –
11 | Clc1ccc2[nH]c3c[n+](CCOCC[n+]4ccc5c(c4)[nH]c4ccc(Cl)cc45)ccc3c2c1.[Cl-].[Cl-] | 2.6% | 46 µM | 18 µM | 9 µM | – | – | – | – | – | – | –
12 | Brc1cccc2c1[nH]c1c[n+](Cc3ccccc3)ccc12 | – | – | – | – | 42.9 µM | 7 µM | 66.5 µM | 2.58 µM | 11 | 28.7 µM | –
13 | Clc1ccc2[nH]c3c[n+](Cc4ccccc4)ccc3c2c1 | – | – | – | – | 24.6 µM | 6.2 µM | 113 µM | 3 µM | 9 | 27 µM | –
14 | CCCC[n+]1ccc2c(c1)[nH]c1ccc(Cl)cc12 | – | – | – | – | 104 µM | 11.6 µM | 112 µM | 1.62 µM | 46 | 74 µM | –
15 | Clc1ccc2[nH]c3c[n+](Cc4cccc(C[n+]5ccc6c(c5)[nH]c5ccc(Cl)cc56)c4)ccc3c2c1 | – | 50 µM | 20 µM | 20 µM | – | – | – | – | – | – | –
16 | O=[N+]([O-])c1ccc(C[n+]2ccc3c(c2)[nH]c2ccc(Br)cc23)cc1 | – | – | – | – | 14.1 µM | 10.8 µM | 38.2 µM | 1.33 µM | 14 | 18.1 µM | –
17 | Fc1ccc(C[n+]2ccc3c(c2)[nH]c2ccc(Br)cc23)cc1 | – | – | – | – | 13.3 µM | 4.7 µM | 16.4 µM | 1.76 µM | 13 | 22.6 µM | –
18 | C[n+]1ccc2c(c1)[nH]c1ccc(Cl)cc12.[I-] [NOSTOCARBOLINE] | 49.6% | 290 µM | > 29 µM | > 29 µM | – | – | – | – | – | – | 7.3 days
19 | Fc1ccc(C[n+]2ccc3c(c2)[nH]c2c(Br)cccc23)cc1 | – | – | – | – | 28.7 µM | 3.8 µM | 53.4 µM | 3.28 µM | 5 | 17.5 µM | –

Row | SMILES | Activity (Plasmodium berghei [1]) | MIC99 [2] | MIC99 [3] | MIC99 [4] | IC50 (Trypanosoma cruzi) | IC50 [5] | IC50 (Leishmania donovani) | IC50 (Plasmodium falciparum) | selectivity ratio [6] | IC50 (L6) | Survival (Plasmodium berghei [7])
20 | Brc1cccc2c1[nH]c1c[n+](Cc3ccc4ccccc4c3)ccc12 | – | – | – | – | 7.9 µM | 4.4 µM | 46.4 µM | 0.502 µM | 7 | 3.7 µM | –
21 | Clc1ccc2[nH]c3c[n+](Cc4ccc(-c5ccc(C[n+]6ccc7c(c6)[nH]c6ccc(Cl)cc67)cc5)cc4)ccc3c2c1.[Cl-].[Cl-] | 0% | 152 µM | > 15 µM | > 15 µM | – | – | – | – | – | – | –
22 | CC[n+]1ccc2c(c1)[nH]c1ccc(Br)cc12.[I-] | 13.25% | – | – | – | 90.5 µM | 26.4 µM | > 223 µM | 0.032 µM | 2440 | 78.8 µM | –
23 | Clc1ccc2[nH]c3c[n+](CCCCCCCCCC[n+]4ccc5c(c4)[nH]c4ccc(Cl)cc45)ccc3c2c1 | – | > 142 µM | 4 µM | 14 µM | – | – | – | – | – | – | –
24 | Fc1cccc(C[n+]2ccc3c(c2)[nH]c2ccc(Br)cc23)c1 | – | – | – | – | 25.9 µM | 5.6 µM | 11 µM | 2.15 µM | 19 | 41.5 µM | –
25 | Clc1ccc2[nH]c3c[n+](C/C=C\C[n+]4ccc5c(c4)[nH]c4ccc(Cl)cc45)ccc3c2c1.[Cl-].[Cl-] | 11.53% | > 188 µM | 9 µM | 5 µM | – | – | – | – | – | – | –
26 | Brc1ccc2[nH]c3c[n+](CCCc4ccccc4)ccc3c2c1 | – | – | – | – | 12.6 µM | 4.5 µM | 20.4 µM | 0.459 µM | 60 | 27.5 µM | –
27 | Clc1ccc2[nH]c3c[n+](Cc4ccc(C[n+]5ccc6c(c5)[nH]c5ccc(Cl)cc56)cc4)ccc3c2c1 | – | > 170 µM | > 17 µM | > 17 µM | – | – | – | – | – | – | –
28 | CC[n+]1ccc2c(c1)[nH]c1c(Br)cccc12 | – | – | – | – | 170 µM | 25 µM | > 223 µM | 6.62 µM | 23 | 153 µM | –
29 | Clc1ccc2[nH]c3c[n+](CCCCCCCC[n+]4ccc5c(c4)[nH]c4ccc(Cl)cc45)ccc3c2c1 | – | 147 µM | 7 µM | 7 µM | – | – | – | – | – | – | –
30 | O=[N+]([O-])c1ccc(C[n+]2ccc3c(c2)[nH]c2ccc(Cl)cc23)cc1 | – | – | – | – | 32.8 µM | 21.3 µM | 146 µM | 2.21 µM | 19 | 42.2 µM | –
31 | O=C1c2ccccc2-[n+]2ccc3c([nH]c4ccccc43)c21 [FASCAPLYSIN CHLORIDE] | – | – | – | – | – | – | – | 0.184 µM | 50 | – | –
32 | C[n+]1cc2[nH]c3ccccc3c2c2ccccc21 [ISONEOCRYPTOLEPINE] | – | – | – | – | – | – | – | – | 18 | – | –
33 | Clc1ccc2[nH]c3c[n+](CCCCCCCCCCCC[n+]4ccc5c(c4)[nH]c4ccc(Cl)cc45)ccc3c2c1 | – | 17 µM | 7 µM | 14 µM | – | – | – | – | – | – | –
34 | Brc1ccc2[nH]c3c[n+](Cc4ccccc4)ccc3c2c1 | – | – | – | – | 16.3 µM | 5.2 µM | 21.2 µM | 2.37 µM | 26 | 61.6 µM | –
35 | C=CC[n+]1ccc2c(c1)[nH]c1c(Br)cccc12 | – | – | – | – | 154 µM | 26.2 µM | 123 µM | 6.74 µM | 17 | 112 µM | –
36 | Clc1ccc2[nH]c3c[n+](CCCc4ccccc4)ccc3c2c1 | – | – | – | – | 20.9 µM | 6.2 µM | 18.6 µM | 1.61 µM | 44 | 71.3 µM | –
37 | C=CC[n+]1ccc2c(c1)[nH]c1ccc(Cl)cc12 | – | – | – | – | 57.8 µM | 33.5 µM | 196 µM | 0.831 µM | 152 | 126 µM | –
38 | C=CC[n+]1ccc2c(c1)[nH]c1ccc(Br)cc12.[Br-] | 3.57% | – | – | – | 86.6 µM | 17.4 µM | 20.1 µM | 0.492 µM | 266 | 131 µM | –
